In all, about 320,000 compounds went through this assay and about 380 (0.12%) were called active. The full list was thinned out, with actives kept by preference. Values without a mark were called inactive.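 How the source made its calls: active means percent inhibition above the cutoff of mean plus 3 SD of all tested compounds, set per screening campaign (cut at about 20% in these data); inactive means the rest.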

Photoreceptor-specific nuclear receptor (Homo sapiens), sequence (Q9Y5X4 whole entry, looked up): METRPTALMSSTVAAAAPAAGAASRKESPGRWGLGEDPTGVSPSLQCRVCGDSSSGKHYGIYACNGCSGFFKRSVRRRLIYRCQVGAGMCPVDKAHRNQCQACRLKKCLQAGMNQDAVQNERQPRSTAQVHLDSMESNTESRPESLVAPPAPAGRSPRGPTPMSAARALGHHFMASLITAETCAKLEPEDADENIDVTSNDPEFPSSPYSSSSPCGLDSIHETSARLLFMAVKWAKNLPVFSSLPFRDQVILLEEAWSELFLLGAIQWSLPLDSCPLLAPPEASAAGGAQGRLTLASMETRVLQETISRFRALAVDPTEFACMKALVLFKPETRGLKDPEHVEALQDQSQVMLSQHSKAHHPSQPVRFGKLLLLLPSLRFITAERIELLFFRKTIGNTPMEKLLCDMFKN

This experiment concerns the target Photoreceptor-specific nuclear receptor (Homo sapiens) (UniProt Q9Y5X4). Put plainly: disruption of NR2E3 corepressor interaction – biochemical, TR-FRET, GST-NR2E3, biotin-RetCOR, NR2E3 agonist project, primary screen (AID 2300).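 Further: 0% = DMSO wells and 100% = biotin wells as full block of FRET.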 The following applies: 1536-well, at 4.78 µM, stronger effect = higher value. The method in brief: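 System: GST-tagged NR2E3 plus biotinylated RetCOR corepressor; Buffer or medium: pH 7.5 Tris-based buffer; Probe or stimulus: RetCOR corepressor, biotinylated, 7 nM; Doses: compound at 4.8 µM, single dose; Schedule: 5 h incubation at 4 °C; Technique: time-resolved FRET; Evaluation: percent inhibition of TR-FRET ratio; Replication: one well per compound, singlicate testing.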
Consider `Cc1ccc(N2C(=O)C(CC(=O)Nc3cccc(F)c3)N(CCc3ccncc3)C2=O)cc1` (centres undefined), for which the inhibition of corepressor binding is -1.41%.

In the case of `CCOc1cc(C2C(C(=O)c3ccco3)=C(O)C(=O)N2Cc2ccccc2)ccc1O` (centres undefined), the inhibition of corepressor binding was 5.32%. Under `COC(=O)[C@]1(C)N[C@H](c2ccc(-c3ccc(Cl)c(Cl)c3)cc2)[C@@H]2C(=O)N(C)C(=O)[C@@H]21` stands -0.27%; under `COc1cc2[nH]c(=S)n(CCN3CCCCC3C)c(=O)c2cc1OC` (centres undefined), 0.84%.

Turning to `CCN(C(=O)COC(=O)/C=C/c1nc2ccccc2s1)C1CCS(=O)(=O)C1` (centres undefined), the inhibition of corepressor binding is -1.91%.

Regarding `O=C(N[C@@H](Cc1ccccc1)C(=O)OCc1ccccc1)c1nc[nH]c1C(=O)NC1CCNCC1`, the inhibition of corepressor binding is 1.4%.

On to `CC(=O)c1sc2nc(SCC(=O)N3CCCCC3)[nH]c(=O)c2c1C`, for which the inhibition of corepressor binding was 29.3% (active). Take `C=CCOc1cccc(C2C(C(=O)c3ccc(C)o3)=C(O)C(=O)N2CCCn2ccnc2)c1` (centres undefined): the inhibition of corepressor binding is 25.8% (active). With `Cc1ccc(Nc2nc(Cl)c(C=O)s2)cc1`, the inhibition of corepressor binding is 3.15%. With `O=C(COC(=O)c1ccc(NS(=O)(=O)c2cccs2)cc1O)Nc1ccc(F)cc1`, the inhibition of corepressor binding is 0.61%. Consider `Cc1csc(Nc2ccc(Cl)cc2)[n+]1-c1ccc(Cl)cc1`, for which the inhibition of corepressor binding was -0.2%.

On to `CN(C(=O)CSc1nnc(Nc2ccccc2)s1)C1CCS(=O)(=O)C1` (centres undefined), for which the inhibition of corepressor binding is 0.29%. Regarding `COc1ccc(C(=O)OCC(=O)c2ccc(Cl)s2)c(OC)c1OC`, the inhibition of corepressor binding is -1.77%.

Turning to `CC1(C)Cc2ccccc2-c2nc(CN3CCOCC3)[nH]c(=O)c21`, the inhibition of corepressor binding is 0.32%. As for `CC(=O)N1CCC(C(=O)Nc2nc(-c3ccccc3)ns2)CC1`, the inhibition of corepressor binding is 1.17%. Under `COc1ccc(/C=C/C(=O)NC(=S)N2CCCC(C(N)=O)C2)cc1` (centres undefined) stands 3.08%; under `Cn1cc(CN2CCCC(CO)C2)c(-c2ccc(Oc3ccccc3)cc2)n1` (centres undefined), -0.36%.

On to `O=C(Nc1ccccc1Cl)NC1(C(=O)N2CCOCC2)CCCCC1`, for which the inhibition of corepressor binding was 1.2%. As to `CSc1sc(C(=O)NC(=O)NCc2cccnc2)c(C)c1-c1ccon1`, the inhibition of corepressor binding was -5.08%. Take `O=C(/C=C/c1cccc([N+](=O)[O-])c1)NCCSCc1ccco1`: the inhibition of corepressor binding was 0.28%.

As for `Cc1nc(N2CCOCC2)c2c(C)c(C(=O)Nc3ccc(C(F)(F)F)cc3)sc2n1`, the inhibition of corepressor binding is -0.86%. Under `O=C(Nc1ccccn1)C1CCN(S(=O)(=O)c2ccc3c(c2)OCCO3)CC1` stands 2.07%. Take `Cc1cc(NC(=O)Nc2ccccc2[N+](=O)[O-])no1`: the inhibition of corepressor binding was 0.41%.

On to `CCCOC(=O)c1c(NC(=O)c2cnn3c2NC(c2ccccc2)CC3C(F)(F)F)sc2c1CCCC2` (centres undefined), for which the inhibition of corepressor binding is 0.87%. In the case of `CC[N+](C)(CC)CCC[n+]1c(-c2ccccc2)c2cc(N)ccc2c2ccc(N)cc21`, the inhibition of corepressor binding is 41.5% (active). For the compound `O=C(Cn1cncn1)N/N=C/c1c2ccccc2cc2ccccc12`, the inhibition of corepressor binding was -7.82%. Turning to `N=c1n(CCc2ccccc2)c2ccccc2n1Cc1ccccc1F`, the inhibition of corepressor binding is -5.83%. For the compound `COC(C)(C)[C@]12CC(O)(C(C)C)ON1[C@H]1CCCCC1N2O` (some centres undefined), the inhibition of corepressor binding was -1%.

For the compound `OC(c1ccccc1)c1nccn1Cc1ccccc1` (centres undefined), the inhibition of corepressor binding was -1.45%.

Take `CC(C)CN(C(=O)CSc1nncn1C)C1CCS(=O)(=O)C1` (centres undefined): the inhibition of corepressor binding was 2.15%. For the compound `CC(C)CCNC(=O)C1CCCN(S(=O)(=O)c2ccc(F)cc2)C1` (centres undefined), the inhibition of corepressor binding is 2.4%. Regarding `O=[N+]([O-])/C(N=Nc1ccccc1)=N\Nc1ccccc1`, the inhibition of corepressor binding was -0.3%. As to `CC1(C)CC(O)C(CCC(O)c2ccccc2)C(C)(C)N1` (centres undefined), the inhibition of corepressor binding was 0.53%. In the case of `C/C(=N/NC(=O)CSc1ccccn1)c1ccc([N+](=O)[O-])cc1`, the inhibition of corepressor binding is 3.53%. Then `CC1C(=O)Nc2ccccc2N1C(=O)c1c(F)cccc1F` (centres undefined), with 0.31%; and `COc1ccc(NC(=O)CN2C(=O)C(c3ccccc3)=NC23CCCCCC3)cc1OC`, with 1.4%. For `O=C(CCc1ccc(S(=O)(=O)N2CCOCC2)cc1)Nc1ccc2ccccc2c1`, the inhibition of corepressor binding was 0.61%. With `COc1cc([C@H](Cc2ccccc2)NC(C)=O)oc(=O)c1`, the inhibition of corepressor binding is -1.34%.

As to `O=C1C(=O)N(CCN2CCOCC2)C(c2cccc(Cl)c2)/C1=C(/O)c1ccc2c(c1)OCO2` (centres undefined), the inhibition of corepressor binding was 31.6% (active).

These data come from PubChem BioAssay AID2300 (The Scripps Research Institute Molecular Screening Center, 2010).
